Experimental data: ChEMBL document CHEMBL1130247, “Antirhino/enteroviral vinylacetylene benzimidazoles: a study of their activity and oral plasma levels in mice” (J Med Chem, 1997)
In brackets after ≈: the same amount, converted by molar mass.

Experiments:
[1] = test system: rhinovirus B14; test: Antiviral activity against human rhinovirus 14 using plaque reduction assay in HeLa cell lines; format: functional, organism-based, human rhinovirus type 14; conditions: Rhinovirus B
[2] = test system: Human rhinovirus sp.; test: Antiviral activity against human rhinovirus 16; format: functional, organism-based
[3] = test system: Human rhinovirus sp.; test: Antiviral activity against human rhinovirus 1A; format: functional, organism-based
[4] = test system: Enterovirus C; test: Antiviral activity against poliovirus 1; format: functional, organism-based
Method in brief: (§1)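 HeLa monolayers in MEM with 5% FBS and 10 mM MgSO4, infected with virus for 1–2 h at room temperature. Overlay of 1.5% agarose mixed 1:1 with 2× MEM (2% FBS) holding graded compound concentrations, diluted in DMSO from a 20 mg/mL stock. Incubated at 37 °C until DMSO-control plaques reached optimal size. Formalin-fixed, crystal violet-stained, plaques counted in duplicate wells. IC50 by Reed–Muench.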

[5] = test system: Human rhinovirus sp.; test: Antiviral activity against human rhinovirus 2; format: functional, organism-based
[6] = test system: Coxsackievirus; test: Antiviral activity against coxsackie virus B3; format: functional, organism-based; method in brief: as §1
[7] = test system: Coxsackievirus; test: Antiviral activity against coxsackie virus A21; format: functional, organism-based; method in brief: as §1
[8] = Antiviral activity against human rhinovirus 14 (HRV-14) using CPE/XTT assay in human tumor cell lines.; format: organism-based, human rhinovirus type 14; conditions: read-out: TC50 (the source's name)
Method in brief: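 Cytopathic-effect assay run by an earlier published method, except that surviving host cells were quantified with XTT substrate instead of crystal violet staining.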

[9] = test system: Coxsackievirus; test: Antiviral activity against coxsackie virus A21M; format: functional, organism-based
[10] = Oral plasma concentration in mice at 100 mg/kg dosage within 4-hr time frame.; format: ADME, organism-based; set-up: route oral, dose 100 mg/kg; conditions: mouse
[11] = Oral bioavailability in monkey; format: ADME, organism-based; conditions: primates, in vivo
[12] = test system: HeLa; test: Antiviral activity against poliovirus 1 using PV-1 plaque reduction assay in HeLa cell lines; format: functional, cell-based; conditions: Homo sapiens; method in brief: as §1

| SMILES | IC50 [1] [mg/L] | IC50 [2] [mg/L] | IC50 [3] [mg/L] | IC50 [4] [mg/L] | IC50 [5] [mg/L] | IC50 [6] [mg/L] | IC50 [7] [mg/L] | CC50 [8] [mg/L] | IC50 ([9]; Coxsackievirus, read-out: IC50) [mg/L] | Cmax [10] [µg/mL] | bioavailability [11] [%] | IC50 [12] [mg/L] | IC50 [9] [mg/L] |
| --- | --- | --- | --- | --- | --- | --- | --- | --- | --- | --- | --- | --- | --- |
| C#C/C=C(/c1ccc2nc(N)n(S(=O)(=O)C(C)C)c2c1)c1ccccc1F | 0.092 (≈ 0.24 µM) | 0.07 (≈ 0.183 µM) | 0.035 (≈ 0.0913 µM) | 0.045 (≈ 0.117 µM) | 0.05 (≈ 0.13 µM) | 0.05 (≈ 0.13 µM) | 0.079 (≈ 0.206 µM) | 66 (≈ 172 µM) | 0.1 (≈ 0.261 µM) | 9.2 | – | – | – |
| C#C/C=C(/c1ccc2nc(N)n(S(=O)(=O)C(C)C)c2c1)c1cc(F)ccc1F | 0.11 (≈ 0.274 µM) | 0.099 (≈ 0.247 µM) | 0.096 (≈ 0.239 µM) | 0.032 (≈ 0.0797 µM) | 0.079 (≈ 0.197 µM) | 0.1 (≈ 0.249 µM) | 0.069 (≈ 0.172 µM) | 63 (≈ 157 µM) | 0.1 (≈ 0.249 µM) | 9.3 | – | – | – |
| C#C/C=C(\c1ccc(F)c(F)c1)c1ccc2nc(N)n(S(=O)(=O)C(C)C)c2c1 | 0.19 (≈ 0.473 µM) | 0.55 (≈ 1.37 µM) | 0.12 (≈ 0.299 µM) | 0.082 (≈ 0.204 µM) | 0.23 (≈ 0.573 µM) | 0.1 (≈ 0.249 µM) | 0.247 (≈ 0.615 µM) | 19 (≈ 47.3 µM) | 0.22 (≈ 0.548 µM) | 2.9 | – | – | – |
| C#C/C=C(\c1cccc(C(F)(F)F)c1)c1ccc2nc(N)n(S(=O)(=O)C(C)C)c2c1 | 0.4 (≈ 0.923 µM) | – | – | – | – | – | – | > 100 | – | 4.9 | – | – | – |
| C#C/C=C(\c1ccc(OC)c(F)c1)c1ccc2nc(N)n(S(=O)(=O)C(C)C)c2c1 | 0.061 (≈ 0.148 µM) | 0.06 (≈ 0.145 µM) | 0.049 (≈ 0.119 µM) | 0.016 (≈ 0.0387 µM) | 0.054 (≈ 0.131 µM) | 0.035 (≈ 0.0846 µM) | 0.032 (≈ 0.0774 µM) | 5.5 (≈ 13.3 µM) | 0.029 (≈ 0.0701 µM) | 9.2 | – | – | – |
| C#C/C=C(\c1ccccc1)c1cc2c(cc1F)nc(N)n2S(=O)(=O)C(C)C | – | – | – | – | – | – | – | 13 (≈ 33.9 µM) | – | 16 | 46 | 1.5 (≈ 3.91 µM) | – |
| C#C/C=C(\c1ccccc1)c1ccc2nc(N)n(S(=O)(=O)C(C)C)c2c1F | 2.8 (≈ 7.3 µM) | – | – | – | – | – | – | 57 (≈ 149 µM) | – | 0.52 | – | – | – |
| C#C/C=C(\c1ccc(C)cc1)c1ccc2nc(N)n(S(=O)(=O)C(C)C)c2c1 | 0.075 (≈ 0.198 µM) | – | – | – | – | – | – | 5.7 (≈ 15 µM) | – | 0.61 | – | – | – |
| C#C/C=C(\c1cc(F)cc(F)c1)c1ccc2nc(N)n(S(=O)(=O)C(C)C)c2c1 | 0.17 (≈ 0.423 µM) | 0.26 (≈ 0.648 µM) | 0.12 (≈ 0.299 µM) | 0.12 (≈ 0.299 µM) | 0.18 (≈ 0.448 µM) | 0.14 (≈ 0.349 µM) | 0.19 (≈ 0.473 µM) | 32 (≈ 79.7 µM) | 0.23 (≈ 0.573 µM) | 18 | – | – | – |
| C#C/C=C(\c1cccc(F)c1)c1ccc2nc(N)n(S(=O)(=O)N(C)C)c2c1 | 0.061 (≈ 0.159 µM) | 0.04 (≈ 0.104 µM) | 0.053 (≈ 0.138 µM) | 0.047 (≈ 0.122 µM) | 0.05 (≈ 0.13 µM) | 0.07 (≈ 0.182 µM) | 0.1 (≈ 0.26 µM) | > 100 | 0.09 (≈ 0.234 µM) | 8.4 | – | – | – |
| C/C=C(\c1ccccc1)c1ccc2nc(N)n(S(=O)(=O)C(C)C)c2c1 | – | – | – | – | – | – | – | – | – | 5.1 | – | – | – |
| CC(C)S(=O)(=O)n1c(N)nc2ccc(C(=O)c3cccc(F)c3)cc21 | 2.1 (≈ 5.81 µM) | – | – | – | – | – | – | 15.9 (≈ 44 µM) | – | – | – | – | – |
| C#C/C=C(\c1cccc(F)c1)c1ccc2nc(N)n(S(=O)(=O)C(C)C)c2c1 | 0.06 (≈ 0.156 µM) | 0.057 (≈ 0.149 µM) | 0.027 (≈ 0.0704 µM) | 0.037 (≈ 0.0965 µM) | 0.069 (≈ 0.18 µM) | 0.032 (≈ 0.0835 µM) | 0.085 (≈ 0.222 µM) | 5.3 (≈ 13.8 µM) | 0.046 (≈ 0.12 µM) | 12 | – | – | – |
| C#C/C=C(\c1cccc(Cl)c1)c1ccc2nc(N)n(S(=O)(=O)C(C)C)c2c1 | 0.21 (≈ 0.525 µM) | 0.19 (≈ 0.475 µM) | 0.13 (≈ 0.325 µM) | 0.15 (≈ 0.375 µM) | 0.12 (≈ 0.3 µM) | 0.17 (≈ 0.425 µM) | 0.23 (≈ 0.575 µM) | 20 (≈ 50 µM) | 0.18 (≈ 0.45 µM) | 18 | – | – | – |
| CC#C/C=C(\c1cccc(F)c1)c1ccc2nc(N)n(S(=O)(=O)C(C)C)c2c1 | 0.26 (≈ 0.654 µM) | 0.09 (≈ 0.226 µM) | 0.14 (≈ 0.352 µM) | 0.12 (≈ 0.302 µM) | 0.28 (≈ 0.704 µM) | 0.19 (≈ 0.478 µM) | 0.33 (≈ 0.83 µM) | 3.1 (≈ 7.8 µM) | 0.36 (≈ 0.906 µM) | 0.64 | – | – | – |
| C#C/C=C(\c1ccc(OC(F)(F)F)cc1)c1ccc2nc(N)n(S(=O)(=O)C(C)C)c2c1 | 0.55 (≈ 1.22 µM) | 0.22 (≈ 0.489 µM) | 0.26 (≈ 0.578 µM) | 0.27 (≈ 0.601 µM) | 0.35 (≈ 0.779 µM) | 0.7 (≈ 1.56 µM) | 0.22 (≈ 0.489 µM) | 18 (≈ 40 µM) | 0.5 (≈ 1.11 µM) | 2 | – | – | – |
| C#C/C=C(\c1ccccc1)c1ccc2nc(N)n(S(=O)(=O)C(C)C)c2c1 | 0.094 (≈ 0.257 µM) | 0.039 (≈ 0.107 µM) | 0.033 (≈ 0.0903 µM) | 0.037 (≈ 0.101 µM) | 0.065 (≈ 0.178 µM) | 0.1 (≈ 0.274 µM) | 0.037 (≈ 0.101 µM) | 11 (≈ 30.1 µM) | 0.089 (≈ 0.244 µM) | – | – | – | – |
| C#C/C=C(\c1ccc(OC)cc1)c1ccc2nc(N)n(S(=O)(=O)C(C)C)c2c1 | 0.059 (≈ 0.149 µM) | 0.029 (≈ 0.0733 µM) | 0.03 (≈ 0.0759 µM) | 0.04 (≈ 0.101 µM) | 0.041 (≈ 0.104 µM) | 0.055 (≈ 0.139 µM) | 0.047 (≈ 0.119 µM) | 5.2 (≈ 13.1 µM) | 0.051 (≈ 0.129 µM) | – | – | – | – |
| C#C/C=C(\c1ccc(F)cc1)c1ccc2nc(N)n(S(=O)(=O)C(C)C)c2c1 | 0.13 (≈ 0.339 µM) | 0.098 (≈ 0.256 µM) | 0.078 (≈ 0.203 µM) | 0.067 (≈ 0.175 µM) | 0.091 (≈ 0.237 µM) | 0.095 (≈ 0.248 µM) | 0.1 (≈ 0.261 µM) | 5.8 (≈ 15.1 µM) | – | 9.2 | 23 | – | 0.062 (≈ 0.162 µM) |
| C#C/C=C(\c1ccc(N(C)C)cc1)c1ccc2nc(N)n(S(=O)(=O)C(C)C)c2c1 | 0.117 (≈ 0.286 µM) | 0.08 (≈ 0.196 µM) | 0.048 (≈ 0.117 µM) | 0.059 (≈ 0.144 µM) | 0.06 (≈ 0.147 µM) | 0.06 (≈ 0.147 µM) | 0.14 (≈ 0.343 µM) | 5.3 (≈ 13 µM) | 0.13 (≈ 0.318 µM) | 0.21 | – | – | – |
| CC(C)S(=O)(=O)n1c(N)nc2ccc(/C(=N/O)c3ccccc3)cc21 [ENVIROXIME] | – | – | – | – | – | – | – | – | – | 0.89 | – | – | – |
